# Reference: ChEMBL document CHEMBL3751743, “Synthesis and anti-cancer screening of novel heterocyclic-(2H)-1,2,3-triazoles as potential anti-cancer agents” (Medchemcomm, 2015)
# Assays:
# [1] = Cytotoxicity against human Hs578T cells assessed as reduction of cell viability after 48 hrs by calcein-AM-based fluorescence analysis; assay type: functional; conditions: Hs-578T
# How it was run: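 Cells seeded at 3,000 per well in DMEM with 10% FBS and left overnight at 37 °C. A range of compound concentrations or vehicle was then added for 48 h. Cells were washed with DPBS pH 7.4 and loaded with 2 μM calcein-AM for 30 min at 25 °C. Fluorescence read at ex 490/em 520 nm; viability is given relative to untreated control (100%). Mean ± s.d.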
# 786-0 = test: Cytotoxicity against human 786-0 cells after 48 hrs by SRB assay; assay type: functional; conditions: 786-0, 48 h
# How it was run: (§1)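 NCI-60 five-dose screen: compounds dissolved in DMSO/H2O, tested at five 10-fold dilutions (10^-4 to 10^-8 M) for 48 h. Growth measured by sulforhodamine B optical density at time zero and after 48 h drug or vehicle exposure. Percentage growth calculated relative to control. GI50 is the molar concentration giving 50% reduction in net cell growth versus day-0 cell numbers.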
# [2] = Cytotoxicity against human HCT15 cells after 48 hrs by SRB assay; assay type: functional; conditions: HCT-15, 48 h; how it was run: as §1
# [3] = Cytotoxicity against human HL-60(TB) cells after 48 hrs by SRB assay; assay type: functional; conditions: HL-60, 48 h; how it was run: as §1
# [4] = Cytotoxicity against human DU145 cells after 48 hrs by SRB assay; assay type: functional; conditions: DU-145, 48 h; how it was run: as §1
# A498 = test: Cytotoxicity against human A498 cells after 48 hrs by SRB assay; assay type: functional; conditions: A498, 48 h; how it was run: as §1
# HT-29 = test: Cytotoxicity against human HT-29 cells after 48 hrs by SRB assay; assay type: functional; conditions: HT-29, 48 h; how it was run: as §1
# [5] = Cytotoxicity against human SW620 cells after 48 hrs by SRB assay; assay type: functional; conditions: SW-620, 48 h; how it was run: as §1
# [6] = Cytotoxicity against human RXF393 cells after 48 hrs by SRB assay; assay type: functional; conditions: RXF 393, 48 h; how it was run: as §1
# [7] = Cytotoxicity against human SNB19 cells after 48 hrs by SRB assay; assay type: functional; conditions: SNB-19, 48 h; how it was run: as §1
# NCI-H226 = test: Cytotoxicity against human NCI-H226 cells after 48 hrs by SRB assay; assay type: functional; conditions: NCI-H226, 48 h; how it was run: as §1
# [8] = Cytotoxicity against human SKOV3 cells after 48 hrs by SRB assay; assay type: functional; conditions: SK-OV-3, 48 h; how it was run: as §1
# [9] = Cytotoxicity against human HCT116 cells after 48 hrs by SRB assay; assay type: functional; conditions: HCT-116, 48 h; how it was run: as §1
# A549 = test: Cytotoxicity against human A549 cells after 48 hrs by SRB assay; assay type: functional; conditions: A549, 48 h; how it was run: as §1
# MDA-MB-435 = test: Cytotoxicity against human MDA-MB-435 cells after 48 hrs by SRB assay; assay type: functional; conditions: MDA-MB-435, 48 h; how it was run: as §1
# [10] = Cytotoxicity against human OVCAR3 cells after 48 hrs by SRB assay; assay type: functional; conditions: OVCAR-3, 48 h; how it was run: as §1
# [11] = Cytotoxicity against human BT549 cells after 48 hrs by SRB assay; assay type: functional; conditions: BT-549, 48 h; how it was run: as §1
# MCF7 = test: Cytotoxicity against human MCF7 cells after 48 hrs by SRB assay; assay type: functional; conditions: MCF7, 48 h; how it was run: as §1
# [12] = Cytotoxicity against human SF539 cells after 48 hrs by SRB assay; assay type: functional; conditions: SF-539, 48 h; how it was run: as §1
# MDA-MB-231 = test: Cytotoxicity against human MDA-MB-231 cells after 48 hrs by SRB assay; assay type: functional; conditions: MDA-MB-231, 48 h; how it was run: as §1
# [13] = Cytotoxicity against human OVCAR5 cells after 48 hrs by SRB assay; assay type: functional; conditions: OVCAR-5, 48 h; how it was run: as §1
# [14] = Cytotoxicity against human Hs 578T cells after 48 hrs by SRB assay; assay type: functional; how it was run: as §1
# CCRF-CEM = test: Cytotoxicity against human CCRF-CEM cells after 48 hrs by SRB assay; assay type: functional; how it was run: as §1
# SK-MEL-5 = test: Cytotoxicity against human SK-MEL-5 cells after 48 hrs by SRB assay; assay type: functional; conditions: SK-MEL-5, 48 h; how it was run: as §1
# [15] = Cytotoxicity against human RPMI8226 cells after 48 hrs by SRB assay; assay type: functional; conditions: RPMI-8226, 48 h; how it was run: as §1
# SN12C = test: Cytotoxicity against human SN12C cells after 48 hrs by SRB assay; assay type: functional; how it was run: as §1
# T47D = test: Cytotoxicity against human T47D cells after 48 hrs by SRB assay; assay type: functional
# How it was run: (§2)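 NCI-60 five-dose screen. Compounds dissolved in DMSO/H2O and tested at five 10-fold dilutions (10^-4 to 10^-8 M) for 48 h. Growth read by sulforhodamine B optical density at time zero and after 48 h of exposure to compound or vehicle. Percent growth calculated against control. GI50 is the molar concentration giving 50% reduction in net cell growth relative to cell number on day 0.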
# M14 = test: Cytotoxicity against human M14 cells after 48 hrs by SRB assay; assay type: functional; conditions: M14, 48 h; how it was run: as §1
# [16] = Cytotoxicity against human PC3 cells after 48 hrs by SRB assay; assay type: functional; conditions: PC-3, 48 h; how it was run: as §1
# [17] = Cytotoxicity against human MOLT4 cells after 48 hrs by SRB assay; assay type: functional; conditions: MOLT-4, 48 h; how it was run: as §1
# NCI-H23 = test: Cytotoxicity against human NCI-H23 cells after 48 hrs by SRB assay; assay type: functional; conditions: NCI-H23, 48 h; how it was run: as §1
# [18] = Cytotoxicity against human OVCAR8 cells after 48 hrs by SRB assay; assay type: functional; conditions: OVCAR-8, 48 h; how it was run: as §1
# [19] = Cytotoxicity against human SNB75 cells after 48 hrs by SRB assay; assay type: functional; conditions: SNB-75, 48 h; how it was run: as §1
# [20] = Cytotoxicity against human LOXIMVI cells after 48 hrs by SRB assay; assay type: functional; conditions: LOX IMVI; how it was run: as §1
# [21] = Cytotoxicity against human Caki1 cells after 48 hrs by SRB assay; assay type: functional; conditions: CAKI-1, 48 h; how it was run: as §1
# MDA-MB-468 = test: Cytotoxicity against human MDA-MB-468 cells after 48 hrs by SRB assay; assay type: functional; conditions: MDA-MB-468, 48 h; how it was run: as §1
# [22] = Cytotoxicity against human UO31 cells after 48 hrs by SRB assay; assay type: functional; conditions: UO-31, 48 h; how it was run: as §2
# [23] = Cytotoxicity against human SF268 cells after 48 hrs by SRB assay; assay type: functional; conditions: SF-268, 48 h; how it was run: as §1
# [24] = Cytotoxicity against human HOP92 cells after 48 hrs by SRB assay; assay type: functional; conditions: HOP-92, 48 h; how it was run: as §1
# K562 = test: Cytotoxicity against human K562 cells after 48 hrs by SRB assay; assay type: functional; conditions: K562, 48 h; how it was run: as §1
# U-251 = test: Cytotoxicity against human U251 cells after 48 hrs by SRB assay; assay type: functional; conditions: U-251, 48 h; how it was run: as §2
# NCI-H522 = test: Cytotoxicity against human NCI-H522 cells after 48 hrs by SRB assay; assay type: functional; conditions: NCI-H522, 48 h; how it was run: as §1
# NCI-H460 = test: Cytotoxicity against human NCI-H460 cells after 48 hrs by SRB assay; assay type: functional; conditions: NCI-H460, 48 h; how it was run: as §1
# [25] = Cytotoxicity against human NCI-ADR-RES cells after 48 hrs by SRB assay; assay type: functional; how it was run: as §1
# SK-MEL-2 = test: Cytotoxicity against human SK-MEL-2 cells after 48 hrs by SRB assay; assay type: functional; conditions: SK-MEL-2, 48 h; how it was run: as §1
# KM12 = test: Cytotoxicity against human KM12 cells after 48 hrs by SRB assay; assay type: functional; conditions: KM12, 48 h; how it was run: as §1
# [26] = Cytotoxicity against human TK10 cells after 48 hrs by SRB assay; assay type: functional; conditions: TK-10, 48 h; how it was run: as §2
# [27] = Cytotoxicity against human HCC2998 cells after 48 hrs by SRB assay; assay type: functional; conditions: HCC 2998, 48 h; how it was run: as §1
# SR = test: Cytotoxicity against human SR cells after 48 hrs by SRB assay; assay type: functional; how it was run: as §1
# ACHN = test: Cytotoxicity against human ACHN cells after 48 hrs by SRB assay; assay type: functional; how it was run: as §1
# [28] = Cytotoxicity against human OVCAR4 cells after 48 hrs by SRB assay; assay type: functional; conditions: OVCAR-4, 48 h; how it was run: as §1
# Tubulin = Tubulin (Sus scrofa, UniProt P02554+P02550); test: Inhibition of porcine brain tubulin polymerization by spectrophotometric analysis
# How it was run: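 Tubulin at 4 mg/mL in cold 80 mM PIPES pH 6.9 with 2 mM MgCl2, 0.5 mM EGTA, GTP and 10% glycerol. Compound (added as 10x stock in 50% DMSO) or DMSO was preincubated 2 min at 37 °C in a prewarmed plate. Cold tubulin was then added, and polymerization at 37 °C was followed by A340 over time. Dose-response, mean ± s.d., n=3.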
# [29] = Cytotoxicity against human COLO205 cells after 48 hrs by SRB assay; assay type: functional; conditions: COLO 205, 48 h; how it was run: as §1
# [30] = Cytotoxicity against human UACC62 cells after 48 hrs by SRB assay; assay type: functional; conditions: UACC-62, 48 h; how it was run: as §2
# [31] = Cytotoxicity against human UACC257 cells after 48 hrs by SRB assay; assay type: functional; conditions: UACC-257, 48 h; how it was run: as §2
# [32] = Cytotoxicity against human SF295 cells after 48 hrs by SRB assay; assay type: functional; conditions: SF-295, 48 h; how it was run: as §1
compound,measurement,setting,value
COc1cc(OC)cc(-c2n[nH]nc2-c2cc3ccccc3s2)c1,GI50,[1],0.065 µM
COc1cc(OC)cc(-c2n[nH]nc2-c2c[nH]c3ccccc23)c1,GI50,786-0,0.03 µM
same,GI50,[2],0.031 µM
same,GI50,[3],0.033 µM
same,GI50,[4],0.075 µM
same,GI50,A498,0.033 µM
same,GI50,HT-29,0.031 µM
same,GI50,[5],0.035 µM
same,GI50,[6],0.052 µM
same,GI50,[7],0.056 µM
same,GI50,NCI-H226,0.075 µM
same,GI50,[8],0.034 µM
same,GI50,[9],0.031 µM
same,GI50,A549,0.088 µM
same,GI50,MDA-MB-435,0.01 µM
same,GI50,[10],0.028 µM
same,GI50,[11],0.017 µM
same,GI50,MCF7,0.029 µM
same,GI50,[12],0.024 µM
same,GI50,MDA-MB-231,0.076 µM
same,GI50,[13],0.416 µM
same,GI50,[14],0.031 µM
same,GI50,CCRF-CEM,0.037 µM
same,GI50,SK-MEL-5,0.034 µM
same,GI50,[15],0.053 µM
same,GI50,SN12C,0.069 µM
same,GI50,T47D,0.044 µM
same,GI50,M14,0.031 µM
same,GI50,[16],0.038 µM
same,GI50,[17],0.063 µM
same,GI50,NCI-H23,0.124 µM
same,GI50,[18],0.07 µM
same,GI50,[19],0.025 µM
same,GI50,[20],0.055 µM
same,GI50,[21],0.038 µM
same,GI50,MDA-MB-468,0.037 µM
same,GI50,[22],0.062 µM
same,GI50,[23],0.067 µM
same,GI50,[24],0.029 µM
same,GI50,K562,0.031 µM
same,GI50,U-251,0.054 µM
same,GI50,NCI-H522,0.013 µM
same,GI50,NCI-H460,0.038 µM
same,GI50,[25],0.03 µM
same,GI50,SK-MEL-2,0.031 µM
same,GI50,KM12,0.045 µM
same,GI50,[26],0.083 µM
same,GI50,[27],0.251 µM
same,GI50,SR,0.047 µM
same,GI50,ACHN,0.045 µM
same,GI50,[28],2.67 µM
same,IC50,Tubulin,13.5 µM
same,GI50,[29],0.035 µM
same,GI50,[30],0.034 µM
same,GI50,[31],> 100 µM
same,GI50,[32],0.026 µM
COc1cc(-c2n[nH]nc2-c2cc3ccccc3o2)cc(OC)c1OC,GI50,[1],0.02 µM
